The nature of assay [1]: reduced viability of SK-BR-3 breast cancer cells – cell-based, 24 h, human, pilot screen (AID 572;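 active = viability at or below 10% of carrier control in both of two separate runs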;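 note: compound exposure lasted between 18 and 24 h rather than exactly 24 h; 100% = carrier-treated control wells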). The settings on record: SK-BR-3 viability, CellTiter-Glo luminescence, at 10 µM, stronger effect = lower value.
Assay [2] in a line: HUVEC growth inhibition – cell-based, human, primary screen (AID 575;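 active = viability at or below 30% in both replicate assays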;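 note: 100% = median of untreated cell wells with 0.1% DMSO on each plate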). Conditions: HUVEC proliferation, CellTiter-Glo luminescence, 72 h; at 10 µM; stronger effect = lower value. Summed up:
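Assay system: primary human umbilical vein endothelial cells / Buffer or medium: endothelial basal medium with 2% FBS plus growth supplements / Compound dosing: one dose, 10 µM final, 0.1% DMSO / Timing: 72 h treatment at 37 °C / Signal: CTG luminescence / Benchmarks: 32 DMSO-only cell-control wells (high), 32 MePR drug-control wells (low) per plate / Plate: collagen-coated 384-well format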
In general terms: ATP-based viability assays read luminescence as a measure of living cells.

The nature of assay [3]: H69AR cell proliferation blockers – human, duplicate replicates, primary screen (AID 580).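 Note: 100% = mean luminescence of untreated wells and 0% = no signal.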 Conditions: H69AR lung tumor cells viability, ATP luminescence, 72 h; at 10 µM; stronger effect = lower value.
Assay [4] can be described thus: MRP1 drug-resistance reversers in H69AR cells – cell-based, doxorubicin co-treatment, pilot screen (AID 601;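 active = viability loss from added drug above about 55%, and viability with drug at most 40%, in both replicates, limit read from the data, passing the limit was not always enough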). The settings on record: CellTiter-Glo, 72 h, at 10 µM; for differential viability (reversal): stronger effect = higher value.
Assay [5] can be described thus: yeast transport mutant growth inhibition pilot in 384-well plates, post-Golgi transport modulator project (AID 636; in the data active = inhibition above about 31%). Conditions: absorbance 615 nm, about 18 h, stronger effect = higher value.
The nature of assay [6]: growth suppression of yeast trafficking mutant, preliminary HTS, modulators of trafficking downstream of Golgi apparatus project, 1536-format plate, OD 615 nm (AID 637; in the data active = inhibition above about 30%). The settings on record: yeast transport mutant growth, absorbance 615 nm, 18 h; stronger effect = higher value.
Setting [7] is: H69AR cells + 2 uM doxorubicin, measured here: viability with 2 uM doxorubicin, stronger effect = lower value.
Where [8] appears, read: H69AR cells, compound alone cytotoxicity.

Active and inactive are the calls of the source.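 Rule for the calls, unless noted: active = viability at or under a set limit in both replicates, limit being median viability minus 3 SD (cut at about 48% in these data, passing the limit was not always enough); inconclusive = at or under the limit in just one replicate; inactive = at or above the limit in both replicates.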

By viability is commonly meant a read-out of living cells in per cent, often relative to untreated cells. By inhibition is commonly meant the change of the read-out against control, counted positive when it falls. For the compound `O=S(=O)(c1cccc(S(=O)(=O)N2CCC(N3CCCCC3)CC2)c1)N1CCOCC1`, the viability in assay [1] is 103% (inactive); in assay [2], 98.9% (inactive); in assay [3] it was 93.6% (inactive); in assay [4] (setting [7]), 84.2%; in assay [4] (setting [8]), 93.6%. Besides, the differential viability (reversal) in assay [4] (H69AR cells + 2 uM doxorubicin) is 9.45% (inactive). The figures for the inhibition in assay [5] and in assay [6] were -0.78% (inactive) and -2.95% (inactive), respectively.
On to `COc1ccccc1-n1c(SCC(=O)NC(C)(C)C)nnc1-c1ccco1`, for which the viability was 82% (inactive) in assay [1]; 104% (inactive) in assay [2]; 96.1% (inactive) in assay [3]; 111% in assay [4] (setting [7]); 96.1% in assay [4] (setting [8]). Also, the differential viability (reversal) in assay [4] (H69AR cells + 2 uM doxorubicin) is -15.2% (inactive). Moreover, the results for the inhibition in assay [5] and in assay [6] were -4.79% (inactive) and -3.45% (inactive), respectively.
Take `O=C(CNC(=O)c1cc2ccccc2o1)NCc1cccs1`: the viability was 122% (inactive) in assay [1]; 80.8% (inactive) in assay [2]; 84.4% (inactive) in assay [3]; 88.8% in assay [4] (setting [7]); 84.4% in assay [4] (setting [8]). The differential viability (reversal) in assay [4] (H69AR cells + 2 uM doxorubicin) was -4.37% (inactive). Moreover, the figures for the inhibition in assay [5] and in assay [6] were 0.26% (inactive) and 5.74% (inactive), respectively.
For `COCC(=O)Nc1c(C(=O)Nc2ccccc2OC)oc2ccccc12`, the viability is 78% (inactive) in assay [1]; 59% (inactive) in assay [2]; 75.1% (inactive) in assay [3]; 82.8% in assay [4] (setting [7]); 75.1% in assay [4] (setting [8]). For the same compound, in assay [4] (H69AR cells + 2 uM doxorubicin), the differential viability (reversal) was -7.66% (inactive). Moreover, the inhibition in assay [5] was -8.78% (inactive); in assay [6], -2.79% (inactive).
Turning to `CCCn1c(=NC(C)=O)c(C#N)cc2c(=O)n3cccc(C)c3nc21`, the viability was 89% (inactive) in assay [1]; 108% (inactive) in assay [2]; 87.3% (inactive) in assay [3]; 90.3% in assay [4] (setting [7]); 87.3% in assay [4] (setting [8]). The differential viability (reversal) in assay [4] (H69AR cells + 2 uM doxorubicin) was -3.01% (inactive). Moreover, the inhibition in assay [5] was 0.81% (inactive); in assay [6] it was -3.45% (inactive).
`COC(=O)C1C2C=CC3(CN(CC4CCCO4)C(=O)C13)O2` (stereo unspecified): the viability was 78% (inactive) in assay [1]; 114% (inactive) in assay [2]; 102% (inactive) in assay [3]; 111% in assay [4] (setting [7]); 102% in assay [4] (setting [8]). Also, the differential viability (reversal) in assay [4] (H69AR cells + 2 uM doxorubicin) is -9.38% (inactive). Moreover, the figures for the inhibition in assay [5] and in assay [6] were -6.99% (inactive) and -0.18% (inactive), respectively.
Turning to `Clc1ccc2c(c1)[C@H]1OCC[C@H]1[C@@H](c1ccco1)N2`, the viability is 104% (inactive) in assay [1]; 89.6% (inactive) in assay [2]; 86% (inactive) in assay [3]; 85.6% in assay [4] (setting [7]); 86% in assay [4] (setting [8]). For the same compound, the differential viability (reversal) in assay [4] (H69AR cells + 2 uM doxorubicin) is 0.43% (inactive). In addition, the inhibition is -0.13% (inactive) in assay [5] and -5.83% (inactive) in assay [6].
Regarding `O=C(OC1CCc2ccccc2C1=O)c1ccccc1O` (stereo unspecified), the viability was 71% (inactive) in assay [1]; 106% (inactive) in assay [2]; 78.6% (inactive) in assay [3]; 91.8% in assay [4] (setting [7]); 78.6% in assay [4] (setting [8]). In addition, in assay [4] (H69AR cells + 2 uM doxorubicin), the differential viability (reversal) is -13.2% (inactive). In addition, the inhibition in assay [5] was -1.33% (inactive); in assay [6] it was -1.27% (inactive).
Consider `Cc1cc(C(=O)Nc2nnc(C(F)(F)F)s2)no1`, for which the viability in assay [1] was 98% (inactive); in assay [2] it was 107% (inactive); in assay [3], 105% (inactive); in assay [4] (setting [7]) it was 99.8%; in assay [4] (setting [8]), 105%. The differential viability (reversal) in assay [4] (H69AR cells + 2 uM doxorubicin) was 5.13% (inactive). Besides, the inhibition is -7.4% (inactive) in assay [5] and 0.32% (inactive) in assay [6].
On to `CC(=O)Nc1nnc(S(N)(=O)=O)s1`, for which the viability in assay [1] was 95% (inactive); in assay [2], 88.7% (inactive); in assay [3], 109% (inactive); in assay [4] (setting [7]), 84.6%; in assay [4] (setting [8]), 109%. For the same compound, the differential viability (reversal) in assay [4] (H69AR cells + 2 uM doxorubicin) is 24.6% (inactive). The inhibition in assay [5] is -1.82% (inactive); in assay [6], 3.33% (inactive).
Take `Cn1c(=O)[nH]c(=O)c2c1nc(Br)n2Cc1ccccc1F`: the viability in assay [1] was 116% (inactive); in assay [2], 78% (inactive); in assay [3], 86.9% (inactive); in assay [4] (setting [7]), 70.2%; in assay [4] (setting [8]), 86.9%. Also, the differential viability (reversal) in assay [4] (H69AR cells + 2 uM doxorubicin) is 16.6% (inactive). Also, the inhibition is 3.15% (inactive) in assay [5] and 3.87% (inactive) in assay [6].
In the case of `CCCC1(C(=O)OC)NC(c2cc(OC)c(OC)c(OC)c2)C2C(=O)N(CC)C(=O)C21` (stereo unspecified), the viability in assay [1] was 67% (inactive); in assay [2], 98.3% (inactive); in assay [3] it was 88.9% (inactive); in assay [4] (setting [7]), 90.4%; in assay [4] (setting [8]) it was 88.9%. The differential viability (reversal) in assay [4] (H69AR cells + 2 uM doxorubicin) is -1.5% (inactive). Further, the inhibition in assay [5] was -4.93% (inactive); in assay [6] it was 21.4% (inactive).
With `CC1=NS(=O)(=O)c2cc(Cl)ccc2N1`, the viability in assay [1] is 119% (inactive); in assay [2], 89.4% (inactive); in assay [3] it was 94.4% (inactive); in assay [4] (setting [7]) it was 87.1%; in assay [4] (setting [8]), 94.4%. Moreover, the differential viability (reversal) in assay [4] (H69AR cells + 2 uM doxorubicin) is 7.28% (inactive). Moreover, the inhibition in assay [5] was -1.17% (inactive); in assay [6] it was 4.67% (inactive).
As to `c1cc2c(cc1Nc1nc(-c3ccc4c(c3)OCO4)cs1)OCCO2`, the viability was 97% (inactive) in assay [1]; 72.6% (inactive) in assay [2]; 90.5% (inactive) in assay [3]; 99.4% in assay [4] (setting [7]); 90.5% in assay [4] (setting [8]). Also, the differential viability (reversal) in assay [4] (H69AR cells + 2 uM doxorubicin) was -8.93% (inactive). The inhibition was -4.19% (inactive) in assay [5] and -10% (inactive) in assay [6].
For `COC(=O)C1=C(N)Oc2cc(C)n(Cc3ccncc3)c(=O)c2C1c1cccnc1` (stereo unspecified), the viability is 113% (inactive) in assay [1]; 86% (inactive) in assay [2]; 88.4% (inactive) in assay [3]; 84.6% in assay [4] (setting [7]); 88.4% in assay [4] (setting [8]). In addition, the differential viability (reversal) in assay [4] (H69AR cells + 2 uM doxorubicin) was 3.73% (inactive). In addition, the inhibition is -7.4% (inactive) in assay [5] and 0.97% (inactive) in assay [6].
On to `CC(=O)/C(C[N+]1(C)CCCCC1)=N\O`, for which the viability in assay [1] is 107% (inactive); in assay [2] it was 103% (inactive); in assay [3] it was 105% (inactive); in assay [4] (setting [7]), 85.6%; in assay [4] (setting [8]) it was 105%. In addition, the differential viability (reversal) in assay [4] (H69AR cells + 2 uM doxorubicin) is 18.9% (inactive). The inhibition was -6.13% (inactive) in assay [5] and 0.55% (inactive) in assay [6].
For the compound `CCCCN1C[C@H](O)[C@@H](O)[C@H](O)[C@H]1CO`, the viability is 123% (inactive) in assay [1]; 88.9% (inactive) in assay [2]; 96.5% (inactive) in assay [3]; 100% in assay [4] (setting [7]); 96.5% in assay [4] (setting [8]). The differential viability (reversal) in assay [4] (H69AR cells + 2 uM doxorubicin) was -3.9% (inactive). Further, the inhibition in assay [5] was 1.82% (inactive); in assay [6] it was 27% (inactive).
